Consider 5 compounds from ChEMBL document CHEMBL4819098, “Novel 1,2,4-triazine-quinoline hybrids: The privileged scaffolds as potent multi-target inhibitors of LPS-induced inflammatory response via dual COX-2 and 15-LOX inhibition” (Eur J Med Chem, 2021).

The term IC50 denotes the concentration needed to halve the response being measured. Usually inhibition stands for the share of the control response that was lost under treatment.

Series [1] deals with T1, Prostaglandin G/H synthase 1 (Ovis aries, UniProt P05979).
T1 sequence (P05979 whole entry): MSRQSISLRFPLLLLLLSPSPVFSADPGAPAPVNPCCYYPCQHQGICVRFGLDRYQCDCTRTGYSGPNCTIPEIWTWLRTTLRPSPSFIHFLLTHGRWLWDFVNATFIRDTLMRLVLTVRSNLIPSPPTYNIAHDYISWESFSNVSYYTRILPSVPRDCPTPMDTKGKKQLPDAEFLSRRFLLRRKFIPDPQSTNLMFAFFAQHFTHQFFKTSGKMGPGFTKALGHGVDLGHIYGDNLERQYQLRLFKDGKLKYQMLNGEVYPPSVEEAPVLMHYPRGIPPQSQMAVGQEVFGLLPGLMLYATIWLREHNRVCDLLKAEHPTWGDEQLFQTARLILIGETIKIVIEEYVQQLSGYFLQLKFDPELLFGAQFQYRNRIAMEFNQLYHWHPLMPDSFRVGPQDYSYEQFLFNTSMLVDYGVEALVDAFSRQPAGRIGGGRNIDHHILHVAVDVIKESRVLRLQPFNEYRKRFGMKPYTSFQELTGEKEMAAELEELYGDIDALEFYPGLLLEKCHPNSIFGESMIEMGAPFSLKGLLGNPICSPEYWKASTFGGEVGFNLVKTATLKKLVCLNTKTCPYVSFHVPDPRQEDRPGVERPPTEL
Put plainly: Inhibition of ovine COX-1 using arachidonic acid as substrate preincubated with enzyme for 5 mins followed by incubation with substrate for 5 mins by colorimetric analysis.

Series [2] concerns the target T2, Prostaglandin G/H synthase 2 (Ovis aries, UniProt P79208).
T2 sequence (P79208 whole entry): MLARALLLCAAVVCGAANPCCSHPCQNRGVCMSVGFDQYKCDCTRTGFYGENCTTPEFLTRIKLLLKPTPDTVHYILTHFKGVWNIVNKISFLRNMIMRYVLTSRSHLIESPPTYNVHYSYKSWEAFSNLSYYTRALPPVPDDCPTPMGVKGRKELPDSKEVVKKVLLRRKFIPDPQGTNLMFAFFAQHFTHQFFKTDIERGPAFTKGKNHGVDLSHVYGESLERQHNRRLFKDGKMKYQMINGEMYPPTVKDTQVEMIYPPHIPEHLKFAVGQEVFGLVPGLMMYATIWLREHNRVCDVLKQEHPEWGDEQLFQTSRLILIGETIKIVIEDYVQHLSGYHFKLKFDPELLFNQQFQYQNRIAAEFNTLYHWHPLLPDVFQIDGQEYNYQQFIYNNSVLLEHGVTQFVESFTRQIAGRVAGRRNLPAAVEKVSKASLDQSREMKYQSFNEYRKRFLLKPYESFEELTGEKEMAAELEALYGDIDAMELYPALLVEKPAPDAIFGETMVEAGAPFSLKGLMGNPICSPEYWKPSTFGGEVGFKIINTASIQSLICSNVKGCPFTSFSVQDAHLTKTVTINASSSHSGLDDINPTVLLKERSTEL
Put plainly: Inhibition of ovine COX-2 using arachidonic acid as substrate preincubated with enzyme for 5 mins followed by incubation with substrate for 5 mins by colorimetric analysis.

Series [3] can be described thus: Inhibition of soybean 5-LOX. More on the design: species or system Glycine max.
The target of series [4] is T3, Prostaglandin G/H synthase 2 (Homo sapiens, UniProt P35354).
T3 sequence (P35354 whole entry): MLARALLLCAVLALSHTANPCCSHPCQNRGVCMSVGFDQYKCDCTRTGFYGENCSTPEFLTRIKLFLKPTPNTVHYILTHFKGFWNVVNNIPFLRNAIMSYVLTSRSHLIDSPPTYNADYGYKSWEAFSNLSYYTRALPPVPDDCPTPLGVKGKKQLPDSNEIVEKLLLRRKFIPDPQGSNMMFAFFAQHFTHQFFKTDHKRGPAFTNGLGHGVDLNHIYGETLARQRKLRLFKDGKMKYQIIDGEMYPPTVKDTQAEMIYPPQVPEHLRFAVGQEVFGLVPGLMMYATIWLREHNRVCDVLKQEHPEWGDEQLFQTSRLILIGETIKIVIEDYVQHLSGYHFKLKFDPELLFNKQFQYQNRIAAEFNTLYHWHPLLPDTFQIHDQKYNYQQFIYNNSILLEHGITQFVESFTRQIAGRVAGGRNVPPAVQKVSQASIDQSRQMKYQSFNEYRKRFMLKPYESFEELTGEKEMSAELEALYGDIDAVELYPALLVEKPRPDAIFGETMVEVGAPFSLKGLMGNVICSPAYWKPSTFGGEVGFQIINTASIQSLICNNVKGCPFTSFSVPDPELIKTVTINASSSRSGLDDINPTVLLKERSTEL
Put plainly: Inhibition of COX-2 (unknown origin) using arachidonic acid as substrate preincubated with enzyme for 1 min followed by substrate addition by fluorometric analysis.

The subject of series [5] is RAW264.7. Nature of the series: Cytotoxicity against mouse RAW264.7 cells assessed as reduction in cell viability by MTS assay. In kind it is cell-based. A digest of the protocol: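 RAW 264.7 macrophage viability at the tested concentrations measured by MTS assay.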
In general terms: Tetrazolium dyes change colour on reduction, which living cells bring about.

Series [6] addresses T3, Prostaglandin G/H synthase 2. Put plainly: Inhibition of human recombinant COX-2 using arachidonic acid as substrate preincubated with enzyme for 5 mins followed by substrate addition by colorimetric analysis.
For series [7], the system named is RAW264.7. Nature of the series: Potency index, ratio of diclofenac sodium IC50 to test compound IC50 for inhibition of LPS-induced IL-6 production in mouse RAW264.7 cells preincubated for 2 hrs followed by LPS stimulation and measured after 20 hrs by ELISA. In kind it is functional. The following applies: time 22 hrs.
In series [8] the target is T4, Prostaglandin G/H synthase 2 (Homo sapiens) (UniProt P35354).
T4 sequence (whole entry): T3 sequence (P35354 whole entry)
Put plainly: Potency index, ratio of diclofenac sodium IC50 to test compound IC50 for human recombinant COX-2 using arachidonic acid as substrate preincubated with enzyme for 5 mins followed by substrate addition by colorimetric analysis.

Series [9] has as its system RAW264.7. Put plainly: Inhibition of LPS-induced TNFalpha production in mouse RAW264.7 cells preincubated for 2 hrs followed by LPS stimulation and measured after 20 hrs by ELISA. In kind it is functional, cell-based.
The test system of series [10] is RAW264.7. Put plainly: Potency index, ratio of celecoxib IC50 to test compound IC50 for inhibition of LPS-induced IL-6 production in mouse RAW264.7 cells preincubated for 2 hrs followed by LPS stimulation and measured after 20 hrs by ELISA. The class given is functional. The following applies: time 22 hrs.
The subject of series [11] is RAW264.7. Put plainly: Inhibition of LPS-induced IL-6 production in mouse RAW264.7 cells preincubated for 2 hrs followed by LPS stimulation and measured after 20 hrs by ELISA. In kind it is functional, cell-based. (In general: In an ELISA, binding on a coated surface is turned into a signal by an enzyme label.)
The subject of series [12] is RAW264.7. Put plainly: Potency index, ratio of celecoxib IC50 to test compound IC50 for antioxidant activity in mouse RAW264.7 cells assessed as inhibition of LPS-induced intracellular ROS production preincubated for 2 hrs followed by LPS stimulation and measured after 20 hrs by DCFH-DA staining based fluorescence analysis. The class given is functional. The following applies: time 22 hrs.

For series [13], the system named is RAW264.7. Nature of the series: Potency index, ratio of celecoxib IC50 to test compound IC50 for inhibition of LPS-induced 15(S)-HETE production in mouse RAW264.7 cells preincubated for 2 hrs followed by LPS stimulation and measured after 20 hrs by ELISA. The class given is functional. The following applies: time 22 hrs.
Series [14] deals with RAW264.7. Nature of the series: Antioxidant activity in mouse RAW264.7 cells assessed as inhibition of LPS-induced intracellular ROS production preincubated for 2 hrs followed by LPS stimulation and measured after 20 hrs by DCFH-DA staining based fluorescence analysis. In kind it is functional, cell-based.
Series [15] in a line: Inhibition of soybean 15-LOX using arachidonic acid or linolenic acid as substrate in presence of hydrogen peroxide incubated for 5 mins by colorimetric analysis. Also noted: species or system Glycine max.
Series [16] in a line: Selectivity index, ratio of IC50 for ovine COX-1 to IC50 for human recombinant COX-2. A digest of the protocol:
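Enzyme kit assay with ovine COX-1 and human recombinant COX-2. IC50 determined from three replicates. Selectivity index taken as IC50(COX-1)/IC50(COX-2).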

Series [17] concerns RAW264.7. Nature of the series: Inhibition of LPS-induced 15(S)-HETE production in mouse RAW264.7 cells preincubated for 2 hrs followed by LPS stimulation and measured after 20 hrs by ELISA. In kind it is functional, cell-based.
In series [18] the target is T1, Prostaglandin G/H synthase 1. Put plainly: Inhibition of ovine COX-1 using arachidonic acid as substrate preincubated with enzyme for 5 mins followed by substrate addition by colorimetric analysis.
The target in series [19] is T4, Prostaglandin G/H synthase 2 (Homo sapiens). Nature of the series: Inhibition of COX-2 in human whole blood assessed as reduction in PGE2 production at 10 uM measured after 24 hrs by EIA. In kind it is tissue-based.
In series [20] the target is COX-1 (Prostaglandin G/H synthase 1) (Homo sapiens, UniProt P23219). Nature of the series: Inhibition of COX-1 in human whole blood assessed as reduction in thromboxane B2 production at 10 uM measured after 1 hr by EIA. The class given is tissue-based.
Series [21] can be described thus: Inhibition of soybean 15-LOX using linolenic acid as substrate by spectrophotometric analysis. Also noted: species or system Glycine max.
For series [22], the system named is RAW264.7. Nature of the series: Potency index, ratio of celecoxib IC50 to test compound IC50 for inhibition of LPS-induced NO production in mouse RAW264.7 cells preincubated for 2 hrs followed by LPS stimulation and measured after 20 hrs by DAF-FM based fluorescence analysis. In kind it is functional. The following applies: time 22 hrs.
The subject of series [23] is RAW264.7. Put plainly: Potency index, ratio of diclofenac sodium IC50 to test compound IC50 for inhibition of LPS-induced NO production in mouse RAW264.7 cells preincubated for 2 hrs followed by LPS stimulation and measured after 20 hrs by DAF-FM based fluorescence analysis. The class given is functional. The following applies: time 22 hrs.
Series [24] relates to RAW264.7. Nature of the series: Cytotoxicity against mouse RAW264.7 cells assessed as reduction in cell viability at 50 uM by MTS assay. In kind it is cell-based. The following applies: raw264.7, 50 µM.
Series [25] concerns RAW264.7. Put plainly: Inhibition of LPS-induced NO production in mouse RAW264.7 cells preincubated for 2 hrs followed by LPS stimulation and measured after 20 hrs by DAF-FM based fluorescence analysis. The class given is functional, cell-based.

Sequence of COX-1 (Prostaglandin G/H synthase 1) (P23219 whole entry): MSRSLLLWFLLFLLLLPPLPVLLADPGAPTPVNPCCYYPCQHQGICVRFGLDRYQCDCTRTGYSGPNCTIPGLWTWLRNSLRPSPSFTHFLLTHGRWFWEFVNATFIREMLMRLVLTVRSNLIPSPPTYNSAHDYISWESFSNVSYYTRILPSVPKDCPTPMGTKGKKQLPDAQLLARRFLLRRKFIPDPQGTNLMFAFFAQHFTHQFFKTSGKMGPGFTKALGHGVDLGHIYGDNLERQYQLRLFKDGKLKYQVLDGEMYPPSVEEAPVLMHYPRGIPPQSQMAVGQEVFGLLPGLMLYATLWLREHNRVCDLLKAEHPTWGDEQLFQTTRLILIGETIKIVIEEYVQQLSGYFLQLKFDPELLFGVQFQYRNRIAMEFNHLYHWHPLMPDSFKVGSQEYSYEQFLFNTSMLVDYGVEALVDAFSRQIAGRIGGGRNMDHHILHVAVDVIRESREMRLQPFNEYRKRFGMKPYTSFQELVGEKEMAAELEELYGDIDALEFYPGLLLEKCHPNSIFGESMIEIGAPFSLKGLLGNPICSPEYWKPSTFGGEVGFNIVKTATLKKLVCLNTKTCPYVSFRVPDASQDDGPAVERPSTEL

Consider `COc1ccc(-c2nn(-c3ccc(Cl)cc3)cc2/C=C/c2cc(C(=O)N3CCOCC3)c3cc(Cl)ccc3n2)cc1`, for which the IC50 was found to be 11.4 µM in series [1], 0.1 µM in series [2] and 1.87 µM in series [3].

As to `COc1ccc2ccc(F)c(CC(=O)N/N=C/c3ccc(C(F)(F)F)cc3)c2n1`, the midpoint of inhibition in [4], the IC50, lay at 0.13 µM.

Take `O=c1c(Cc2ccccc2)n[nH]c(=S)n1/N=C/c1cc2cc(OCc3ccccc3)ccc2nc1O`: the Activity entry with RAW264.7 [5] was “Non-Toxic”. Moreover, the IC50 came to 0.047 µM in [6]; 19.2 µM in the series with RAW264.7 [9]; 7.7 µM in the series with RAW264.7 [11]; 1.02 µM in the series with RAW264.7 [14]; 1.81 µM in [15]; 0.17 µM with RAW264.7 [17]. In series [18], this compound returned an IC50 of 12.5 µM. Besides, the Ratio IC50 in the series on RAW264.7 [7] was found to be 1.7; in [8], 17.9; in the series with RAW264.7 [10] it was 1.5; in the series on RAW264.7 [12], 11; in the series with RAW264.7 [13], 43; in series [16], 266.

Regarding `COc1ccc(C2=C(c3ccc(OC)cc3)NNC(N/N=C/c3ccc(F)cc3)=N2)cc1`, the inhibition in [19] was determined as 72%. The inhibition at 1 h, 10 µM in series [20] worked out at 69%. Besides, the IC50 in series [21] was 124 µM.

Turning to `COc1cc(Cc2n[nH]c(=S)n(/N=C/c3cc4ccc(OCc5ccccc5)cc4nc3Cl)c2=O)cc(OC)c1OC`, the “Ratio IC50” value in the series with RAW264.7 [22] turned out to be 3; with RAW264.7 [7] it was 2.1; in series [8], 7; with RAW264.7 [10], 1.8; in the series with RAW264.7 [23], 6; in [16], 64.2. Moreover, the Activity entry in the series on RAW264.7 [5] is listed as “Non-Toxic”; in the series with RAW264.7 [24], “Toxic”. In addition, the IC50 in [6] was found to be 0.12 µM; with RAW264.7 [9], 16 µM; in the series on RAW264.7 [11] it was 6.11 µM; in the series with RAW264.7 [14], 4.36 µM; in [15], 3.39 µM; in the series on RAW264.7 [25], 6.76 µM. Further, the IC50 is 2.03 µM with RAW264.7 [17] and 7.7 µM in series [18].
